# Htt clearance: mutant huntingtin protein clearance; HeLa Exon1htt(103Q)mCFP, aggregate imaging; zero = plate's median compound well; inhibition, % at 1.5 µM; 47,000 compounds, 0.42% hits;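 active means inhibition of aggregate fluorescence above about 70%, also judged a hit by eye on the cell image, limit read from the data, passing the limit was not always enough; inconclusive means no rule stated for this call; inactive means not judged a hit on image review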;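 further: cells exposed to compound for three days before fixation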
# M1 antag: blocks the rat M1 muscarinic receptor response to acetylcholine; P08482; CHO-M1 cells, Fluo-4 calcium, ACh EC80 antagonist mode; hits give low values; B-score at 10 µM; 64,000 compounds, 3.4% hits;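 active means calcium fluorescence response, raw or row-and-column corrected B-score, differing from the plate sample mean either way at a set confidence level, mostly lower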
# Jurkat viability: cytotoxicity toward Jurkat cells; Jurkat E6.1 viability, ATP luminescence, 48 h; inhibition, % at 4 µM; 56,000 compounds, 1.2% hits;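 active means inhibition above the mean inhibition of all tested compounds plus 3 SD, cut at about 28% in these data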
# D1 allo mod: allosterically modulates the human D1 dopamine receptor | P21728 | HEK293 D1, CRE-luciferase, dopamine EC30 potentiation; actives deviate in either direction | B-score at 10 µM | 58,000 compounds, 5.9% hits;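 active means luminescence count or its row- and column-corrected plate score outside the 99.7% band of the plate's sample wells, on either side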
# Target sequence (P21728 whole entry, looked up): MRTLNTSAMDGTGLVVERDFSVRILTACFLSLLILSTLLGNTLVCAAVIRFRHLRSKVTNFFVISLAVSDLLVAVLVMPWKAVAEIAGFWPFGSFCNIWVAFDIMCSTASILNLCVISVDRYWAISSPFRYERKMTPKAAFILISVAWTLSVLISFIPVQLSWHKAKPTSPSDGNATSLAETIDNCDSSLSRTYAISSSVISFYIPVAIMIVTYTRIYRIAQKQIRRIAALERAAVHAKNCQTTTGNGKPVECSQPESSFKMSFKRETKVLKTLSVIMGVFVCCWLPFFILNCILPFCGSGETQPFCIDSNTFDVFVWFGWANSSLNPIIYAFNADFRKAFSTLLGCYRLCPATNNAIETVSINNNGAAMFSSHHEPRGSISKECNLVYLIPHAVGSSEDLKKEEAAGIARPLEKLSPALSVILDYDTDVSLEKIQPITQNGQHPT
# HEK293 NFkB inh: inhibitors of the PMA/ionomycin-induced NF-kB reporter in HEK293 cells; inhibition, % at 3 µM; AID 465; HEK-293 NF-kB luciferase reporter, luminescence; 62,000 compounds, 0.21% hits;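 active means inhibition above the mean of all tested compounds plus 3 SD, cut at about 40% in these data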;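 further: 0% = stimulated DMSO wells and 100% = 10 µM reference inhibitor 5653914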
#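 Material: HEK-293 cells with stable firefly luciferase reporter driven by four HIV NF-kB elements / Also added: PMA plus ionomycin mix as NF-kB-activating stimulus / Compound dosing: 3 µM once, 0.30% DMSO / Times: 1 h pretreatment, 16 h stimulation, 37 °C / Signal: luminescence / Evaluation: per-plate % inhibition versus controls / Benchmarks: DMSO and 10 µM reference inhibitor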
# M1 ag: M1 muscarinic receptor agonism; CHO-M1 cells, Fluo-4 calcium fluorescence, agonist mode; hits give high values; B-score at 10 µM; 64,000 compounds, 3% hits; AID 626;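 active means fluorescence rise, raw or as B-score row- and column-corrected plate score, outside the 99.7% band of its plate's samples, either direction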
# D1 PAM confirm: confirmation of human D1 dopamine receptor allosteric modulators | shares compounds with D1 allo mod | HEK293 D1 CRE-luciferase, dopamine EC30 potentiation; hits give high values | luminescence at 10 µM | 2,200 compounds, 88% hits;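 active means luminescence in either of two replicates above the same-plate mean plus 3 SD of the low-dose dopamine control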
# D1 ag no DA: secondary test of D1 modulators: activity without dopamine. shares compounds with D1 allo mod. HEK293 D1 CRE-luciferase, luminescence, no dopamine; hits give high values. luminescence at 10 µM. 1,900 compounds, 0.8% hits. AID 646; in the data active means luminescence above about 3900
# Isoprot counter: counter-screen for D1 modulators: isoproterenol response in HEK293 cells; AID 647; HEK293 D1 CRE-luciferase, isoproterenol EC30 counter-screen; hits give high values; 2,200 compounds, 63% hits; luminescence at 10 µM; shares compounds with D1 allo mod;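 active means luminescence in either replicate above plate mean of wells with a partly effective reference agonist dose plus 3 SD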;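 further: isoproterenol raises cAMP through native beta-adrenoceptor Gs so signal bypasses D1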
# Numbers without * were called inactive; ? = inconclusive; . = no result given. Sampled rows, rich in hits. Any-hit rate of the full collection: about 9.5%.
SMILES,Htt clearance,M1 antag,Jurkat viability,D1 allo mod,HEK293 NFkB inh,M1 ag,D1 PAM confirm,D1 ag no DA,Isoprot counter
O=C(O)c1ccccc1SC1CC(=O)N(C2CCCCC2)C1=O (stereo unspecified),.,-0.23,-3,3.9*,10,1.1,6536,1600,2392
Cc1cc(NCCCN2CCOCC2)n2nc(C)c(-c3ccccc3)c2n1,1,-0.084,4,0.21,14,0.93,.,.,.
CC(C)(C#CCN1CCCC1)OCCC#N,.,-1.8,-4,1.3,9,-1.2,.,.,.
Cc1cc(Oc2ccccc2)nc(N)n1,-45,-0.16,5,4*,21,-0.24,9044*,.,2688*
Nc1nc(Cl)nc2c1ncn2[C@@H]1O[C@H](CO)[C@@H](O)[C@H]1O,.,0.46,.,24*,.,0.66,16252*,5660*,11320*
COC(=O)c1ccc(C(=O)OC)c(NC(=O)c2ocnc2C)c1,.,0.63,.,0.81,8,1.3,.,.,.
Cc1snc(S(=O)(=O)/C(C#N)=N/Nc2ccc(C(F)(F)F)cc2)c1C#N,43,.,.,.,.,.,.,.,.
Fc1ccc(-c2nnc3ccc(N4CCCC4)nn23)cc1,.,-0.29,5,8.3*,12,0.62,11900*,1896,3108*
CCCCn1c2nc3ccccc3nc2c2c(=O)n(C(C)CC)cnc21 (stereo unspecified),.,-1.6,-2,10*,-1,0.44,11776*,1928,2772
CC(c1ccccc1)N1C(=O)CC(Sc2ncccc2C(=O)O)C1=O (stereo unspecified),-28,0.31,15,-0.36,7,-0.04,.,.,.
O=C(Nc1ccc(Cl)cc1)OCCn1nnnc1C(c1ccccc1Cl)N1CCOCC1 (stereo unspecified),-55,.,.,.,.,.,.,.,.
CN(C)c1oc(-c2ccccc2Cl)nc1C#N,8,0.54,-9,3.4*,3,-0.34,6136*,1600,2636
CCCCn1c(SCc2cc(=O)[nH]c3ccccc23)nc2c1c(=O)n(C)c(=O)n2C,.,-0.13,3,3.6,12,-0.51,.,.,.
Cc1ccc2nc3c(cc(C(N)=S)c(=N)n3CCCOC(C)C)c(=O)n2c1,-15,-0.19,5,0.57,4,-0.39,.,.,.
CCCn1c(=O)c(C(=O)NCc2ccc(OC)c(OC)c2)c(O)c2ccccc21,-2,-0.06,-6,4.5*,15,-2,9276*,1736,3652*
CCOc1cc(-c2c(C#N)c(N)nc3c2CCCC3C)ccc1O (stereo unspecified),.,-0.46,2,5.5*,-2,0.19,8596*,1588,3856*
CCOC(=O)C(CC)Sc1nc2c(c(=O)[nH]c(=O)n2C)n1C/C=C(/C)Cl (stereo unspecified),-23,0.021,5,8.6*,17,1.4,16300*,1792,4280*
CCC1S/C(=C(\C#N)C(N)=O)N(c2ccc(F)cc2)C1=O (stereo unspecified),17,-0.092,-5,5*,6,-1,9908*,.,2824*
CCn1ncc2c1C(=O)NC1c3ccccc3C(=O)N21 (stereo unspecified),.,-0.38,-10,17*,5,1.1,21460*,.,3692*
CCn1c2ccccc2c2nnc(SCc3ccc(C(=O)OC)o3)nc21,-14,-0.54,-2,5.6*,12,-0.021,9356*,1384,4312*
COC(=O)[C@H](Cc1ccccc1)NC(=O)NCCC1=CCCCC1,38,.,.,.,.,.,.,.,.
O=C1N(CN2CCN(c3cccc(Cl)c3)CC2)c2ccccc2C12OCCCO2,.,0.1,-8,2.4*,9,0.17,3096*,1476,2152
COC(=O)c1ccc2nc(C(F)(F)F)[nH]c2c1,.,0.6,0,-0.3,13,-1.1,.,.,.
Cc1sc2ncnc(SCC(=O)N3CCCC3)c2c1C,.,0.48,-1,2.3*,2,0.26,7900*,1616,2584
CCCNc1nc2c(c(=O)[nH]c(=O)n2C)n1CCC(C)C,.,1.5,4,7.5*,-6,0.2,12920*,1500,4388*
SMILES,Htt clearance,M1 antag,Jurkat viability,D1 allo mod,HEK293 NFkB inh,M1 ag,D1 PAM confirm,D1 ag no DA,Isoprot counter
CCOC(=O)N1CCC(NC(=O)c2cc3c(C)nc4ccccc4c3o2)CC1,-63,-1,13,-1.9,9,1.6,.,.,.
N#Cc1nc(COc2ccccc2Cl)oc1N1CCCCCC1,.,1,7,0.082,25,0.2,.,.,.
Cn1c(=O)c2c(nc(NCCc3ccccc3)n2CC(=O)NCCc2ccccc2)n(C)c1=O,.,-0.47,-9,-0.13,16,0.21,.,.,.
O=S(=O)(Nc1ccc2nc(-c3ccc(Br)o3)[nH]c2c1)c1ccccc1,-52,0.77,1,0.013,-19,0.59,.,.,.
COc1ccc(OC)c(Nc2cc(C)nc3nc(C)nn23)c1,.,0.19,25,0.35,7,0.48,.,.,.
CCCCCCn1c(SCCC)nc2c1c(=O)[nH]c(=O)n2C,.,-0.12,-3,-0.2,6,-0.69,.,.,.
COc1cc2c(cc1OC)-c1cc(NC3CCCC3)nc(=O)n1CC2,12,0.037,0,8.5*,12,-0.25,14200*,1764,6808*
CCOC(=O)c1[nH]c(C)c(C(=O)OCc2c(C)noc2C)c1C,.,-0.28,1,5.1*,13,0.78,7568*,880,3380*
CCOc1ccccc1OCc1nn2c(COc3ccccc3)nnc2s1,-38,-1.5,6,0.021,20,0.025,.,.,.
NC(=O)c1cc(-c2ccccc2)nc(N2CCOCC2)n1,-1,-0.0026,0,9.8*,14,0.27,14624*,1472,4596*
O=C(COc1ccc(Cl)cc1)NCc1nnc(SCC(=O)N2CCCc3ccccc32)o1,.,0.38,.,-0.93,2,0.24,.,.,.
Cc1cc(C)c2c(n1)sc1c(N3CCN(CCO)CC3)ncnc12,.,0.35,6,7.2*,7,-0.063,11076*,1676,4148*
COc1ccc(Nc2cc(C)nc3ncnn23)c(OC)c1,24,-0.42,-9,-0.15,17,-0.29,.,.,.
O=C1COc2ccccc2N1Cc1ccccc1Cl,.,0.91,0,4.9*,26,0.72,7968*,1540,2552
CN(C)CCNC(=O)c1ccc(CS(=O)(=O)c2ccc(Br)cc2)o1,.,0.48,0,-0.086,5,0.34,.,.,.
Cc1onc(-c2ccccc2Cl)c1C(=O)N1CCN=C1SCc1cccnc1,.,-0.77,-8,0.32,23,-1,.,.,.
CC1(C)N([O-])C2=C(c3ccccc3C2=O)[N+](=O)C1(C)C,-30,.,.,.,.,.,.,.,.

# Screening data from PubChem.
